Measurements from the EternaBench riboswitch data.

System: MS2 coat protein
Assay: apparent Kd, MS2 coat protein; higher = weaker binding; RNA-MaP array; FMN 200 µM where present
Procedure, shortened: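 Designs on Illumina sequencing-chip clusters, transcribed by stalled E. coli RNA polymerase, were exposed to SNAP-549-labelled MS2 coat protein in doubling steps from 0.7 or 1.5 nM up to 3 µM, without and then with constant ligand. The buffer held 100 mM Tris-HCl pH 7.5, 80 mM KCl, 4 mM MgCl2, BSA, DTT, yeast tRNA and Tween-20. Apparent Kd values are medians of filtered per-cluster binding-curve fits to green signal normalised to red-channel RNA signal and control-cluster median Fmax.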

[1] = designed as: OFF switch for flavin mononucleotide, no ligand
[2] = ligand present: flavin mononucleotide, designed as: OFF switch for flavin mononucleotide
[3] = designed as: ON switch for flavin mononucleotide, no ligand
[4] = ligand present: flavin mononucleotide, designed as: ON switch for flavin mononucleotide

Sequence | apparent Kd [1] [nM] | apparent Kd [2] [nM] | apparent Kd [3] [nM] | apparent Kd [4] [nM]
CCGAGGCGAGGAUAUACAUGAGGAUCACCCAUGUCUGACCGACGCGCGCCAGGCAUAUGUAGAAGGCGCCGGAA | 31.5 | 138 | – | –
CCAGCGUAUGUGAGGAUAUGCUGGUCCUUGGAUCAGCAGAAGGCACAUGAGGAUCACCCAUGUGGAGACGUUGG | 21.8 | 102 | – | –
AAUCUGUAGCAGAAGGUCAUUUUUAUAAAUAAACUGGUGACAUGAGGAUCACCCAUGUAAACGUUGAAGGAUAUGCAUUCUAUU | 44.9 | 52.5 | – | –
CUGGUCUAUGUAGGAUAUGGUGUAUAUGUAUUACCAGAAGGACAUGAGGAUCACCCAUGUGUCGUGGUAUGAGUAGGUGAUGUU | 47.2 | 146 | – | –
CGCUCUAUAUAUUAGGCAAGAAUCAGAAGGCGUUACAUGAGGAUCACCCAUGUUUUGUAUAGUAACGAGGAUAUGAUAUGAGCG | 13.6 | 14.5 | – | –
GUCUUCCUAGGAUAUACAUGAGGAUCACCCAUGUACAGUUUCGUCUUGGGAUACUCGCGUAGAAGGAGGUGGUU | 33.2 | 37.3 | – | –
ACAUGAGGAUCACCCAUGUUGAUAGUAGAAGGGACAGAGAAGUAGUAACAUGAGGAUCACCCAUGUCAGGAUAUGCGAAUUGGA | – | – | 35.2 | 30.1
CCGGAAAUAGAGGAUAUAGGACUGGAUACAGUCCUAGAAGGCUAUACAUGAGGAUCACCCAUGUGUCCUACCGG | 15.7 | 44 | – | –
CUAUGCGGAAUAGGAUAUUCAUUCAUGAGGAUAGAAGAAGGGUUACAUGAGGAUCACCCAUGUAUGCACAUGAGGAUCCCUUAG | 247 | 260 | – | –
CUGGGUAAAAUGGGAGGUAGCUGGCAGGAUAUGACAUGAGGAUCACCCAUGUGGAGAUCUUGGGAUCAGAAGGGCCUGUGACCU | 205 | 119 | – | –
UGCUAAUUGUAGAAGGGUGACAUGAGGAUCACCCAUGUGCACGCGCGAUUUACGGCGCGCGUGCCACAGGAUAUACAGUUGAGU | – | – | 58.1 | 34.6
GAAUAGAAAGAUUAAUAUGAUUACAUGAGGAUCACCCAUGUAUAGGAUAUCGACGUCAAUGACGUCGAGAAGGAUACAUAAUAA | 14.5 | 26.1 | – | –
UGCGUGGUCACAGGAUAUGCAAGAUAAACUUUAGCAGAAGGGUGAUCAAUCAGCUCAAUACCACAUGAGGAUCACCCAUGUCUA | – | – | 53.4 | 258
UACAUUUAACAGAAGGCGUUUAUAUAUAACUUACGAGGAUAUGUAUAACAUGAGGAUCACCCAUGUAACAUGGAGAGAAUAUCU | – | – | 43.1 | 26.6
UCACGUCGCCAAGGAUAUACCCGAAGAUCCAUGGUAGAAGGUGGUGACAUGAGGAUCACCCAUGUCCGCGCGGACAAGUGUGCU | 66 | 14.7 | – | –
UCUGUUCAAGGAUAUGCGUAAUGUGUUACGGCACGAGGUCUACAUGAGGAUCACCCAUGUAGAAGGUGAUCAGA | 21.5 | 22.2 | – | –
CAGCGAAAGUAGAAGGCAGUACUGAUACAGUACUGAGGAUAUACAUGAGGAUCACCCAUGUCCUUCAGCUGGAAAUAAAUAAAA | 5.9 | 50.9 | – | –
CUGUGACGGUGCGCAAGUGGACGUAGAAGGGUCACAUGAGGAUCACCCAUGUGGGCCUGCGAGUGACAGGAUAUACGUUCGUGC | 15 | 57 | – | –
AAGAAGUGAGGAUAUACAUGAACGAAAAAAAAAAAGAGCAUGUAGAAGGCACAUGAGGAUCACCCAUGUCAAAA | 28.5 | 27.3 | – | –

Sequence | apparent Kd [1] [nM] | apparent Kd [2] [nM] | apparent Kd [3] [nM] | apparent Kd [4] [nM]
CCGGAAAUGUAGGAUAUAGGAGUCGAUAGACACCUAGAAGGGCAUACAUGAGGAUCACCCAUGUGUCCUACCGG | 13.7 | 15.8 | – | –
UAAAAGUCAGGAUAUGCGAAGGCGUCUGAUAGACGAGGCUAGCAGAAGGGACAUGAGGAUCACCCAUGUGAAAU | 51.8 | 138 | – | –
UAAAUUAACAAGAAGGCUAACAUGAGGAUCACCCAUGUUGUACAUGGAUAUAGAGGAUAUUGCUAAUUAUUAUUUAUCAUAAUU | 23.6 | 18.3 | – | –
AAGAAACAUGAGGAUCACCCAUGUAGAAAUAUGGGAGGAUAUACGAGGACGAAAGUCAAAGUAGAAGGCCUAAGAA | – | – | 56.9 | 27.4
CAUUGACGACAAUUACAUGAGGAUCACCCAUGUUUUGGGAUGCAGGAUAUGUGGUAUAUUAAUUAACAGAAGGGCAAUAAUUUU | – | – | 34.7 | –
GGGUACAUCGGAGGAUAUCAUGUAAAUACAUGAGGAUCACCCAUGUCGAUGGAGACUUCGGAGAUUGAGAAGGCCGAUGUACCG | – | – | 434 | 27.8
UACAGCGUAGAUAAUUAUGUUACAUGAGGAUCACCCAUGUCAUAGGAUAUGCAGUGGAAUACACUGCAGAAGGAUGCAUCGCUG | 14.7 | 18.5 | – | –
CAAAGUGGAGGAUAUACAUGAGGAUCACCCAUGUAAGGACAAUAAAUAAGAAGAAGAAGUAGAAGGCCACUCAA | 31.1 | 41.6 | – | –
GCCGAACAUGAGGAUCACCCAUGUCUGGGUAAUCAAGGAUAUGGGAAGGCUUUGCCAUGACCAGAAGGUGGUUAUC | – | – | 209 | 23.1
UAAAUUAACAAGAAGGCUAACAUGAGGAUCACCCAUGUUGUACAUGGAUAUAGAGGAUAUUGCUAUUAAUUAUUUAUCAUAAUU | 21.2 | 18.9 | – | –
GUUAAACAUGAGGAUCACCCAUGUAAGGAUAUGCUGCGGUAGAGAUGAAGUGAAUGCAGCAGAAGGUACAAUUG | 124 | 109 | – | –
AAGAAACAUGAGGAUCACCCAUGUAAAUAAAUCUCAGGAUAUCGUACAUGGAAGAUCUAACGAGAAGGGAGAAGAA | – | – | 137 | 140
AGUAACAGAGGAUAUACUGUUUUAUGUGUUUGUUGUUUUAAACAUGAGGAUCACCCAUGUAGAAGGCUGAAUAA | 20.1 | 21.2 | – | –
CGGGCUGCUGUGAGGAUAUGCCUGUGGGUGCGUGGGUAGAAGGCACAUGAGGAUCACCCAUGUCCUGCGGCUCG | 736 | 537 | – | –
CGCUACGUUUCGUAGCAGUGUCAUCGAGAAGGCCCUGACAUGAGGAUCACCCAUGUUCCUGAAAAGGAGGAUAUCGAUGAUACA | – | – | 8.86 | 7.04
UUGAUGUCAUCAGGAUAUAGUAUUUAAGACAUAUCUUCUUUCAAACAUGAGGAUCACCCAUGUCGCUAGAAGGGAUGAAUGAUU | 16.6 | 14.4 | – | –
AAUCCGUCACAUGAGGAUCACCCAUGUGACCCUACUAUUGGACAGGAUAUCCAAGGGUCGAAGCGGGAGAAGGGUCACAAUGGG | – | – | 32.5 | 51.9
AGGGUGGGCUCAGGAUAUCAGGAAGGGAUGUGGACAUGAGGAUCACCCAUGUACCAGUGUUGUUAUGAGAAGGGAGAUAUUGUA | – | – | 16.7 | 13.5
AGGGUAGUAGGAUAUACAUGAGGAUCACCCAUGUUUCCUUUACGUGACUGGUCCUAGUGUAGAAGGGCUAGCAC | 15.8 | 14.8 | – | –

Sequence | apparent Kd [1] [nM] | apparent Kd [2] [nM] | apparent Kd [3] [nM] | apparent Kd [4] [nM]
GCCUUAUUGGUCAGGAUAUACAUUUGUUACUCUUUGUAGAAGGGACAUGAGGAUCACCCAUGUACAUUACAUUC | 20.8 | 33.5 | – | –
GUUAAGUGAGGAUAUGGUGAGUAGUGCCAGAGCGCUGCUCACCAGAAGGCACAUGAGGAUCACCCAUGUAUAGC | 15.7 | 31.5 | – | –
ACAUUGCUAGGAUAUCGCGGUAAGGACAUGAGGAUCACCCAUGUGGUGCCGUGGGAGGCCCGAGAAGGAGCGACCU | 23.1 | 25.9 | – | –
AUAAUGUAAGGAUAUCAGUCGACUAGCUUCGGCUAGUCGACUGAGAAGGUACAUGAGGAUCACCCAUGUGUUUC | 37.7 | 209 | – | –
GAGACGUCAGGAUAUCUGAUGUCUAACUUCGGUUAGACAUCAGAGAAGGGACAUGAGGAUCACCCAUGUCUCAG | 15.9 | 13.9 | – | –
GAGGAUAGAGGAUAUGCAUAGAUACGGAUUCGUGUAGUACUACAUGAGGAUCACCCAUGUAGAAGGCUGUCCAG | 12.7 | 22 | – | –
CGAUUGGGAGGAUAUGCGUGGAUAGUUUUAUAUAGUAUGUUACAUGAGGAUCACCCAUGUAGAAGGUUCGGUUG | 56.9 | 58.3 | – | –
GGUUGUCAUCGUCAUCCUUUCGGUACAUGAGGAUCACCCAUGUAGGAUAUGCUGCGCUCGGUGUGGCAGAAGGGCGUGUGUGUU | 23.8 | 40.3 | – | –
ACAUGCAUAGCGAUAUGAUCGAGAGAUCAUGUCGCUAAAUUUAGAAGGACAUGAGGAUCACCCAUGUAGGAUAUGGGAGCAUGG | – | – | 42.8 | 10.3
UUUGGGUGGCUGGAGGAUAUUCGAGUGGUAACAUGAGGAUCACCCAUGUGUCGCGCGGUACACGAGGAGAAGGCUGGCGGCCGUU | – | – | 56.5 | 18.9
UAUGUAUCCUCGGGAUCCACAUGAGGAUCACCCAUGUAGACUCAGGAUAUCCAAUGCGUUGACAGGGAGAAGGGAGUUCGCAUG | 44.2 | 36.2 | – | –
UACGUACAGAAGAACGCCGGGUCCAGAAGGGACAUGAGGAUCACCCAUGUACCGUUGAUUGCUUGUCAGGAUAUGGACCCGGCC | 6.32 | 21.8 | – | –
UCAACCAGCGCCAGUUGAACAUGAGGAUCACCCAUGUACUCCAGAAGGCCGCCCAAGAACGGAGUGGAGGAUAUGGAGGUUCUC | – | – | 28.5 | 18.4
GUAUGAGCGAUAGGAUAUACUGAGAUUGAAUGGGUAGAAGGAUCACUUGUGUGGAAGACAUGAGGAUCACCCAUGUCACGGGCC | – | – | 52.3 | 157
AAGAGUAGAGGAUAUACGAAAAAAGAGUCGAAAGACUCGGGACAUGAGGAUCACCCAUGUAGAAGGCUACUCAA | 25.4 | 120 | – | –
CCGAUGCUUAUAAAACAUGAGGAUCACCCAUGUGAGACACAUGAGGAUAUGCAGGUCAAAGACUUGCAGAAGGCAUAGCGUCGG | – | – | 644 | 61.8
AAGUAGAUCCGAGGAUAUACAAUCUGGAAACGGUACAUGAGGAUCACCCAUGUAGAAGGCGGAUCUACAGGUACUAAAGUACCA | 7.4 | 16.4 | – | –
AUCAGCUCGUUAGGAUAUACGUCACUGCGUCAGCAGUGUGGUAAGAUCACAUGAGGAUCACCCAUGUAGAAGGGACGAGCUGAU | 12.8 | 94.2 | – | –
